Assay results from ChEMBL document CHEMBL2417428, “Cytotoxic psammaplysin analogues from a Suberea sp. marine sponge and the role of the spirooxepinisoxazoline in their activity” (2013).

Columns and labels:
Type in all cases: functional
NUGC-3 = assay: Cytotoxicity against human NUGC3 cells after 48 hrs by sulforhodamine B assay; settings: NUGC-3, 48 h
Summary of the method: (§1)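 Cells seeded in 96-well plates with test compounds or doxorubicin control and incubated 48 h. Fixed with 50% trichloroacetic acid, stained with 0.4% sulforhodamine B in 1% acetic acid, and washed with 1% acetic acid. Bound dye was extracted with 10 mM Tris base (pH 10.5) and absorbance read at 540 nm for growth inhibition.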

NCI-H23 = assay: Cytotoxicity against human NCI-H23 cells after 48 hrs by sulforhodamine B assay; settings: NCI-H23, 48 h; summary of the method: as §1
ACHN = assay: Cytotoxicity against human ACHN cells after 48 hrs by sulforhodamine B assay; summary of the method: as §1
PC-3 = assay: Cytotoxicity against human PC3 cells after 48 hrs by sulforhodamine B assay; settings: PC-3, 48 h; summary of the method: as §1
MDA-MB-231 = assay: Cytotoxicity against human MDA-MB-231 cells after 48 hrs by sulforhodamine B assay; settings: MDA-MB-231, 48 h; summary of the method: as §1
HCT-15 = assay: Cytotoxicity against human HCT15 cells after 48 hrs by sulforhodamine B assay; settings: HCT-15, 48 h; summary of the method: as §1

Question: COC1=C(Br)C[C@]2(OC=C1Br)ON=C(C(=O)NCCCOc1c(Br)cc(CCN/C=C3/C(=O)CC(Cl)C3=O)cc1Br)[C@@H]2O (mixture of isomers) was tested. Which GI50 (NUGC-3) did it give?
Answer: The GI50 was 3.5 µM.

Question: What about the GI50 (NCI-H23) of the same molecule?
Answer: The GI50 was 6.4 µM.

Question: What about the GI50 (ACHN) of the same molecule?
Answer: Its GI50 is 3.3 µM.

Question: And the GI50 (PC-3)?
Answer: The GI50 was 2.3 µM.

Question: What about the GI50 (MDA-MB-231) of the same molecule?
Answer: Its GI50 is 1.2 µM.

Question: And the GI50 (HCT-15)?
Answer: The GI50 was 3.3 µM.

Question: For N#CC(=O)NCCCOc1c(Br)cc(C(O)CN)cc1Br (configuration not stated), which GI50 (NUGC-3) is on record?
Answer: Its GI50 is > 70 µM.

Question: What about the GI50 (NCI-H23) of the same molecule?
Answer: Its GI50 is > 70 µM.

Question: And the GI50 (ACHN)?
Answer: The GI50 was > 70 µM.

Question: What about the GI50 (PC-3) of the same molecule?
Answer: Its GI50 is > 70 µM.

Question: What about the GI50 (MDA-MB-231) of the same molecule?
Answer: The GI50 was > 70 µM.

Question: What about the GI50 (HCT-15) of the same molecule?
Answer: Its GI50 is > 70 µM.

Question: N#CC(=O)NCCCOc1c(Br)cc(CCN)cc1Br [CERATINAMINE] was tested. Which GI50 (NUGC-3) did it give?
Answer: Its GI50 is > 70 µM.

Question: And the GI50 (NCI-H23)?
Answer: Its GI50 is > 70 µM.

Question: And the GI50 (ACHN)?
Answer: The GI50 was > 70 µM.

Question: What about the GI50 (PC-3) of the same molecule?
Answer: The GI50 was > 70 µM.

Question: What about the GI50 (MDA-MB-231) of the same molecule?
Answer: Its GI50 is > 70 µM.

Question: And the GI50 (HCT-15)?
Answer: Its GI50 is > 70 µM.

Question: For NCCCOc1c(Br)cc(CCN)cc1Br [MOLOKA'IAMINE], which GI50 (NUGC-3) is on record?
Answer: The GI50 was > 70 µM.

Question: What about the GI50 (NCI-H23) of the same molecule?
Answer: The GI50 was > 70 µM.

Question: What about the GI50 (ACHN) of the same molecule?
Answer: The GI50 was > 70 µM.

Question: And the GI50 (PC-3)?
Answer: Its GI50 is > 70 µM.

Question: And the GI50 (MDA-MB-231)?
Answer: The GI50 was > 70 µM.

Question: What about the GI50 (HCT-15) of the same molecule?
Answer: The GI50 was > 70 µM.

Question: Which GI50 (NUGC-3) does the source give for COC1=C(Br)C[C@@]2(OC=C1Br)ON=C(C(=O)NCCCOc1c(Br)cc(C(O)CN)cc1Br)[C@H]2O (relative stereo) here?
Answer: The GI50 was 2.5 µM.

Question: And the GI50 (NCI-H23)?
Answer: Its GI50 is 3.7 µM.

Question: And the GI50 (ACHN)?
Answer: Its GI50 is 1.6 µM.

Question: What about the GI50 (PC-3) of the same molecule?
Answer: Its GI50 is 2.7 µM.

Question: What about the GI50 (MDA-MB-231) of the same molecule?
Answer: Its GI50 is 0.53 µM.

Question: What about the GI50 (HCT-15) of the same molecule?
Answer: The GI50 was 4 µM.

Question: COc1cccc2c1C(=O)c1c(O)c3c(c(O)c1C2=O)C[C@@](O)(C(=O)CO)C[C@@H]3O[C@H]1C[C@H](N)[C@H](O)[C@H](C)O1 [DOXORUBICIN] was tested. Which GI50 (NUGC-3) did it give?
Answer: Its GI50 is 0.51 µM.

Question: And the GI50 (NCI-H23)?
Answer: Its GI50 is 1.9 µM.

Question: What about the GI50 (ACHN) of the same molecule?
Answer: The GI50 was 2 µM.

Question: What about the GI50 (PC-3) of the same molecule?
Answer: The GI50 was 0.52 µM.

Question: And the GI50 (MDA-MB-231)?
Answer: The GI50 was 1.8 µM.

Question: What about the GI50 (HCT-15) of the same molecule?
Answer: The GI50 was 1.4 µM.

Question: Which results are given for COC1=C(Br)C[C@@]2(OC=C1Br)ON=C(C(=O)NCCCOc1c(Br)cc(CCNC=C3C(=O)C=CC3=O)cc1Br)[C@H]2O?
Answer: GI50 (NUGC-3): 4 µM; GI50 (NCI-H23): 7 µM; GI50 (ACHN): 10.3 µM; GI50 (PC-3): 3.7 µM; GI50 (MDA-MB-231): 3.9 µM; GI50 (HCT-15): 7.4 µM

Question: What does the source list for COC1=C(Br)C[C@]2(OC=C1Br)ON=C(C(=O)NCCCOc1c(Br)cc(C(O)CN/C=C3/C(=O)CC(Cl)C3=O)cc1Br)[C@@H]2O (mixture of isomers) [19-HYDROXYPSAMMAPLYSINE X]?
Answer: GI50 (NUGC-3): 4 µM; GI50 (NCI-H23): 3.5 µM; GI50 (ACHN): 2.5 µM; GI50 (PC-3): 2.1 µM; GI50 (MDA-MB-231): 0.8 µM; GI50 (HCT-15): 3.5 µM

Question: Which results are given for COC1=C(Br)C[C@@]2(OC=C1Br)ON=C(C(=O)NCCCOc1c(Br)cc(C(O)CNC(=O)CCCCCCCCCCCC(C)C)cc1Br)[C@H]2O (some centres not stated)?
Answer: GI50 (NUGC-3): 26 µM; GI50 (NCI-H23): 27 µM; GI50 (ACHN): 27 µM; GI50 (PC-3): 25 µM; GI50 (MDA-MB-231): 21 µM; GI50 (HCT-15): 24 µM

Question: Which results are given for NCCCOc1c(Br)cc(C(O)CN)cc1Br (configuration not stated) [HYDROXYMOLOKA'IAMINE]?
Answer: GI50 (NUGC-3): > 70 µM; GI50 (NCI-H23): > 70 µM; GI50 (ACHN): > 70 µM; GI50 (PC-3): > 70 µM; GI50 (MDA-MB-231): > 70 µM; GI50 (HCT-15): > 70 µM

Question: COC1=C(Br)C[C@@]2(OC=C1Br)ON=C(C(=O)NCCCOc1c(Br)cc(C(O)CNC=C3C(=O)C=CC3=O)cc1Br)[C@H]2O (some centres not stated) [19-HYDROXYPSAMMAPLYSINE E] was tested. Which GI50 (NUGC-3) did it give?
Answer: Its GI50 is 2.3 µM.

Question: What about the GI50 (NCI-H23) of the same molecule?
Answer: Its GI50 is 3.6 µM.

Question: And the GI50 (ACHN)?
Answer: The GI50 was 2.3 µM.

Question: And the GI50 (PC-3)?
Answer: Its GI50 is 1.4 µM.

Question: What about the GI50 (MDA-MB-231) of the same molecule?
Answer: The GI50 was 0.51 µM.

Question: And the GI50 (HCT-15)?
Answer: The GI50 was 3.8 µM.

Question: COC1=C(Br)C[C@@]2(OC=C1Br)ON=C(C(=O)NCCCOc1c(Br)cc(CCN)cc1Br)[C@H]2O (relative stereo) was tested. Which GI50 (NUGC-3) did it give?
Answer: The GI50 was 3.8 µM.

Question: What about the GI50 (NCI-H23) of the same molecule?
Answer: Its GI50 is 12.4 µM.

Question: And the GI50 (ACHN)?
Answer: Its GI50 is 5.1 µM.

Question: And the GI50 (PC-3)?
Answer: The GI50 was 6.9 µM.

Question: And the GI50 (MDA-MB-231)?
Answer: Its GI50 is 4.3 µM.

Question: And the GI50 (HCT-15)?
Answer: The GI50 was 3.9 µM.
